# Laboratory results as given in ChEMBL document CHEMBL3407477, “Synthesis and biological evaluation of compact, conformationally constrained bifunctional opioid agonist - neurokinin-1 antagonist peptidomimetics” (Eur J Med Chem, 2015).
# Activity calls are given as the source filed them.
# Experiments:
# Rattus norvegicus [1] = assay: Antiallodynic effect in Wistar rat chronic constriction injury model assessed as tolerance to neuropathic pain at 1 nmol, it qd for 6 days administered from 7 days post CCI challenge to day 13 by Von Frey test; type: functional, organism-based
# Summary of the method: (§1)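 CCI Wistar rats received once-daily i.t. injections (morphine 3.5 nmol, hybrids 1 nmol, in water for injection) from day 7 to day 13 after CCI. Von Frey and 5 °C cold plate tests were run 30 min after each dose. Data are %MPE and AUC, 12-16 rats/group, ANOVA with Bonferroni.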
# Rattus norvegicus [2] = species on record: Rattus norvegicus; assay: Antinociceptive activity in Wistar rat at 1 nmol, it after 30 mins by tail flick test; type: functional
# Summary of the method: (§2)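 Naive male Wistar rats (250-300 g) with i.t. catheters received a single i.t. injection in water for injection (5 µl plus 10 µl flush), 7 days after catheter implantation. Tail-flick latency to a light-bulb heat stimulus at two-thirds of tail length was read 30 min post-dose (timepoints up to 180 min), with a 9 s cut-off. Data are %MPE = (TL-BL)/(cut-off-BL)×100, 7-12 rats/group, ANOVA with Bonferroni.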
# Rattus norvegicus [3] = species on record: Rattus norvegicus; assay: Antinociceptive activity in Wistar rat at 0.1 nmol, it after 30 mins by tail flick test; type: functional; summary of the method: as §2
# Rattus norvegicus [4] = species on record: Rattus norvegicus; assay: Antiallodynic effect in Wistar rat chronic constriction injury model at 1 nmol, it measured 7 days post CCI challenge by Von Frey test; type: functional
# Summary of the method: (§3)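 Male Wistar rats (300-350 g) with i.t. catheters (L4-L6) had CCI made by four loose silk ligatures on the right sciatic nerve. On day 7 they received a single i.t. dose in water for injection. Mechanical allodynia was measured 30 min later with an automatic von Frey device (0.5-26 g) on the midplantar hind paw. Data are %MPE, 6-12 rats/group, ANOVA with Bonferroni.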
# Rattus norvegicus [5] = species on record: Rattus norvegicus; assay: Antiallodynic effect in Wistar rat chronic constriction injury model at 0.1 to 1 nmol, it measured 7 days post CCI challenge by Von Frey test; type: functional, organism-based; summary of the method: as §3
# Rattus norvegicus [6] = species on record: Rattus norvegicus; assay: Reduction of hyperalgesia in Wistar rat chronic constriction injury model at 1 nmol, it measured 7 days post CCI challenge by cold plate test; type: functional, organism-based
# Summary of the method: (§4)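 In catheterized male Wistar rats with sciatic CCI, a single i.t. dose in water for injection was given on day 7. Thermal hyperalgesia was measured 30 min later as latency to hind-paw shake on a 5 °C cold plate. Data are %MPE, 6-12 rats/group, ANOVA with Bonferroni.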
# Rattus norvegicus [7] = species on record: Rattus norvegicus; assay: Toxicity in Wistar rat chronic constriction injury model at 1 nmol, it measured 7 days post CCI challenge; type: organism-based; conditions: in vivo, icv_or_intrathecal, 168 h
# Rattus norvegicus [8] = assay: Toxicity in Wistar rat assessed as seizures at 9.5 nmol, iv; type: organism-based; conditions: in vivo
# Rattus norvegicus [9] = species on record: Rattus norvegicus; assay: Antinociceptive activity in Wistar rat at 0.1 to 11 nmol, it after 30 mins to 2 hrs by tail flick test; type: functional, organism-based
# Rattus norvegicus [10] = assay: Antiallodynic effect in Wistar rat chronic constriction injury model assessed as cross tolerance developement pretreated with morphine at 3.5 nmol, it qd for 6 days administered from 7 days post CCI challenge to day 13 measured 30 mins post compound challenge by cold plate test; type: functional, organism-based
# Summary of the method: (§5)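 CCI Wistar rats were made tolerant by 6 days of once-daily i.t. dosing (morphine 3.5 nmol or hybrid 1 nmol). On day 13 they received a single i.t. challenge (morphine 3.5 nmol or hybrid 1 nmol) against repeated-vehicle controls. Von Frey and cold plate tests were run 30 min later. Data are %MPE, 6-8 rats/group, ANOVA with Bonferroni.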
# Rattus norvegicus [11] = species on record: Rattus norvegicus; assay: Selectivity ratio of Ki for rat brain DOR to Ki for rat brain MOR
# Rattus norvegicus [12] = assay: Toxicity in Wistar rat assessed as death at 9.5 nmol, iv; type: organism-based; conditions: in vivo
# Rattus norvegicus [13] = assay: Antiallodynic effect in it dosed Wistar rat measured 7 days post CCI challenge by Von Frey test; type: functional; summary of the method: as §3
# Rattus norvegicus [14] = assay: Antiallodynic effect in Wistar rat chronic constriction injury model assessed as cross tolerance developement pretreated with morphine at 3.5 nmol, it qd for 6 days administered from 7 days post CCI challenge to day 13 measured 30 mins post compound challenge by Von Frey test; type: functional, organism-based; summary of the method: as §5
# Rattus norvegicus [15] = assay: Reduction of hyperalgesia in it dosed Wistar rat measured 7 days post CCI challenge by cold plate test; type: functional; summary of the method: as §4
# Rattus norvegicus [16] = species on record: Rattus norvegicus; assay: Toxicity in Wistar rat chronic constriction injury model at 11 nmol, it measured 7 days post CCI challenge; type: organism-based; conditions: in vivo, icv_or_intrathecal, 168 h
# Rattus norvegicus [17] = assay: Antinociceptive activity in it dosed Wistar rat after 30 mins by tail flick test; type: functional; summary of the method: as §2
# Rattus norvegicus [18] = assay: Antiallodynic effect in Wistar rat chronic constriction injury model assessed as tolerance to neuropathic pain at 1 nmol, it qd for 6 days administered from 7 days post CCI challenge to day 13 by cold plate test; type: functional, organism-based; summary of the method: as §1
smiles,measurement,setting,value
Cc1cc(O)cc(C)c1C[C@H](N)C(=O)N[C@H](CCCNC(=N)N)C(=O)N[C@H]1Cc2ccccc2CN(CCC(=O)N(C)Cc2ccccc2)C1=O,Activity,Rattus norvegicus [1],Active
same,MPE,Rattus norvegicus [2],30%
same,MPE,Rattus norvegicus [3],8.9%
same,MPE,Rattus norvegicus [4],80%
same,Activity,Rattus norvegicus [5],Active
same,Activity,Rattus norvegicus [6],Active
same,Activity,Rattus norvegicus [7],Non-toxic
same,Activity,Rattus norvegicus [8],Non-toxic
same,Activity,Rattus norvegicus [9],Active
same,Activity,Rattus norvegicus [10],inactive
same,Ratio Ki,Rattus norvegicus [11],3.5
same,Activity,Rattus norvegicus [12],Non-toxic
same,ED50,Rattus norvegicus [13],0.24 nmol
same,Activity,Rattus norvegicus [14],inactive
same,ED50,Rattus norvegicus [15],0.34 nmol
same,Activity,Rattus norvegicus [16],Toxic
same,ED50,Rattus norvegicus [17],2.78 nmol
same,Activity,Rattus norvegicus [18],Active
